Measurements pooled from the literature.
Lines come from different studies, so protocols differ.
Target: Calcium/calmodulin-dependent protein kinase type II subunit beta (CAMK2B, Homo sapiens, UniProt Q13554)

CCN(CC)CCNC(=O)c1c(C)[nH]c(/C=C2\C(=O)Nc3ccc(Cl)cc32)c1C — remaining activity (enzyme activity; inhibitor; 0.5 µM): 27.3%
Cc1ccc(-n2nc(C(C)(C)C)cc2NC(=O)Nc2ccc(OCCN3CCOCC3)c3ccccc23)cc1 — inhibition (enzyme activity; inhibitor; 10 µM): 22%
Cc1cnc(NC2CCOCC2)nc1-n1cnc(C(=O)NC(CN)c2cc(F)cc(Cl)c2)c1 (stereo not drawn) — remaining activity (enzyme activity; inhibitor; radiometric; 1 µM): 87%
CCCCNc1ncc2c(-c3ccc(F)cc3)nn(C[C@H]3CC[C@H](N)CC3)c2n1 — inhibition (target engagement in cells; inhibitor; chemoproteomics; 20 mM): 29%
CC(C)c1ccc(NC(=O)c2cccs2)c(-c2nc3ccccc3[nH]c2=O)c1 — activity vs control (enzyme activity; inhibitor; 1 µM): 108%
CCN(CC)CCNC(=O)c1c(C)[nH]c(/C=C2\C(=O)Nc3ccc(F)cc32)c1C — inhibition (enzyme activity; inhibitor; 10 µM): 91%
COc1cc(-c2cc(-c3ccc(N4CCNCC4)cc3)cnc2C)cc(OC)c1OC — inhibition (enzyme activity; inhibitor; 1 µM): 1%
O=C(Nc1ccc(Oc2ccc(F)cc2)cc1)N1CCc2ncccc2[C@H]1c1ccc(F)cc1 — remaining binding (cell-free assay; competition with immobilised ligand; 1 µM): 100%
COc1ccc(COc2ccc(Cc3cnc(N)nc3N)cc2OC)cc1 — remaining signal (cell-free assay; 0.5 µM): 100%
Cc1noc([C@H]2C[C@@H](c3ccc(C(F)(F)F)cc3)CN(C(=O)N3CCS(=O)(=O)C3)C2)n1 — remaining binding (cell-free assay; competition with immobilised ligand; 1 µM): 100%
O=c1cc(-c2cccc3c2Sc2ccccc2S3)oc(N2CCOCC2)c1 — remaining activity (enzyme activity; inhibitor; 0.5 µM): 106%
Cc1ccc(C(=O)NCc2ccsc2)cc1C#Cc1cn(C(C)C)c2ncnc(N)c12 — activity vs control (enzyme activity; inhibitor; 1 µM): 95%
CCCS(=O)(=O)Nc1ccc(F)c(C(=O)c2c[nH]c3ncc(-c4ccc(Cl)cc4)cc23)c1F — inhibition (enzyme activity; inhibitor; 1 µM): < 10%
Cc1sc(C(=O)NC2COC2)cc1-n1cc(NC(=O)Nc2c(F)cccc2Cl)cn1 — remaining activity (enzyme activity; inhibitor; 10 µM): 100%
CNC(=O)c1cc(Oc2ccc(NC(=O)Nc3ccc(Cl)c(C(F)(F)F)c3)cc2)ccn1 — inhibition (enzyme activity; inhibitor; 10 µM): 50%
Nc1ncnc2occ(-c3ccc(NC(=O)Nc4cc(C(F)(F)F)ccc4F)cc3)c12 — remaining activity (enzyme activity; inhibitor; 20 µM): 95%
Cc1nc(Cc2cccc(C(F)(F)F)c2)sc1-c1ccc(C(N)=O)nc1 — remaining binding (cell-free assay; competition with immobilised ligand; 1 µM): 100%
Cc1ccc(Nc2nccc(N(C)c3ccc4c(C)n(C)nc4c3)n2)cc1S(N)(=O)=O — inhibition (enzyme activity; inhibitor; 0.3 µM): 15%
Oc1ccc(-c2nc(-c3ccncc3)c(-c3ccc(F)cc3)[nH]2)cc1 — remaining signal (cell-free assay; 0.5 µM): 96.4%
COc1cc2ncnc(Nc3ccc(Oc4ccccc4)c(C)c3C)c2cc1OC — inhibition (enzyme activity; inhibitor; 1 µM): 12%
CCCCN(CCCC)C(=O)CN1C[C@@H](c2cc(OC)c3c(c2)OCO3)[C@H](C(=O)O)[C@H]1CC(C)(C)CCC — remaining binding (cell-free assay; competition with immobilised ligand; 1 µM): 100%
CN1CC(Oc2cnc(C#N)cc2-c2ccn3nc(NC(=O)C4CC4)cc3c2)C1 — inhibition (enzyme activity; inhibitor; 1 µM): -1%
CS(=O)(=O)N1CCCC(NC(=O)[C@H](CCC2CCCCC2)NC(=O)c2ccc(CNc3ncnc4c3nnn4-c3ccccc3)cc2)C1 (stereo partly drawn) — remaining binding (cell-free assay; competition with immobilised ligand; 0.1 µM): 100%
CCN(CC)c1ccc(C2=NNC(=O)CC2C)cc1[N+](=O)[O-] (stereo not drawn) — remaining activity (enzyme activity; inhibitor; 10 µM): 96%
O=C(O)[C@H]1[C@H](Cn2nnc3ccccc3c2=O)CC[C@@H]1C(=O)c1ccc(OCCC2CCOCC2)cc1 — remaining binding (cell-free assay; competition with immobilised ligand; 1 µM): 100%
Clc1ccc(Nc2nnc(Cc3ccncc3)c3ccccc23)cc1 — remaining signal (cell-free assay; 0.5 µM): 109%
COc1ccc2c(c1)O[C@H](c1ccc(OC)c(OC)c1)C[C@@H]2NC(=O)C1(c2ccc3c(c2)OC(F)(F)O3)CC1 — remaining binding (cell-free assay; competition with immobilised ligand; 1 µM): 88%
COc1cc(Nc2c(C#N)cnc3cc(OCCCN4CCN(C)CC4)c(OC)cc23)c(Cl)cc1Cl — remaining signal (cell-free assay; 0.5 µM): 86.2%
CC(C)(C)c1nc2c(s1)c1nc(N)ncc1c1ccc(NS(=O)(=O)c3c(F)cccc3F)c(F)c12 — remaining activity (enzyme activity; inhibitor; radiometric; 1 µM): 83%
CCC(=O)N[C@@H]1CC[C@H](C(=O)N(C)c2ccc(-c3nc4ccccc4o3)cc2)C1 — remaining binding (cell-free assay; competition with immobilised ligand; 1 µM): 100%
